Sampled rows, rich in hits. Any-hit rate of the full collection: about 4.3%.
ALR inh: inhibitors of human sulfhydryl oxidase ALR. purified ALR, DTT oxidation, H2O2 HRP-luminol luminescence. actives 3.8% (n = 290,000). inhibition, % (concentration not given with the values);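 active = mean replicate inhibition above about 79%, with every replicate also reaching it, limit read from the data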
Target sequence (P55789 whole entry, looked up): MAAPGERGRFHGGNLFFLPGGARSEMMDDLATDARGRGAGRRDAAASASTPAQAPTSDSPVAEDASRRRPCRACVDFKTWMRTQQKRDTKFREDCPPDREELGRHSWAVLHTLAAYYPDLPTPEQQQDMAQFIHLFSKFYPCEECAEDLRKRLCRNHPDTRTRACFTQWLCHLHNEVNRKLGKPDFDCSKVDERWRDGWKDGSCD
UBC9 SUMO inh: inhibitors of human SUMOylation (UBC9); P63279; HTRF SUMOylation assay, SAE1/SAE2 + UBC9, in vitro; inhibition, % at 35 µM; actives 0.36% (n = 290,000); AID 2006; in the data active = inhibition above about 50%, passing the limit was not always enough
Target sequence (P63279 whole entry, looked up): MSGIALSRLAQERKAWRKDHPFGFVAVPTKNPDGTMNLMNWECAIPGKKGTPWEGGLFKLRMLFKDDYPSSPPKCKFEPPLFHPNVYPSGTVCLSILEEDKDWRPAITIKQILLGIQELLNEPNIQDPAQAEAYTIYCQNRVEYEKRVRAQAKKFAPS
Rin1-Abl PPI inh: human Rin1-Abl interaction inhibition | AID 588664 | actives 0.4% (n = 360,000) | inhibition, % at 7.35 µM | TR-FRET Rin1/Abl binding, biochemical; in the data active = inhibition above about 5%, passing the limit was not always enough
RBBP9 inhibitor: inhibitors of human serine hydrolase RBBP9 | recombinant RBBP9, FP-Rh probe fluorescence polarization | actives 0.2% (n = 220,000) | inhibition, % at 7.94 µM | O75884;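 active = inhibition above the campaign mean of all tested compounds plus 3 SD, cut at about 14% in these data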;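 note: plate controls were DMSO wells with RBBP9 for no effect and wells lacking RBBP9 protein for full effect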
Target sequence (O75884 whole entry, looked up): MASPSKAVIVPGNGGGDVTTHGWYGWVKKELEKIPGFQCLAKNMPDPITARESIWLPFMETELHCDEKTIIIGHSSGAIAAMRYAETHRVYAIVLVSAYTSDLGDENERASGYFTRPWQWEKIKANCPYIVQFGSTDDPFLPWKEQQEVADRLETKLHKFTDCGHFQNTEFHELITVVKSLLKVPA
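Test system: recombinant human RBBP9; Timing: 30 min then 45 min, 25 °C; Detection: fluorescence polarization; Control set: RBBP9 with DMSO as uninhibited control, no-protein wells as full inhibition; Compound dosing: one concentration, 7.94 µM nominal, 0.794% DMSO; Probe or stimulus: FP-Rh activity-based probe, 375 nM before mixing.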
PREPL inh: inhibitors of human prolyl oligopeptidase-like enzyme PREPL | recombinant PREPL, fluorescence polarization activity-based probe | inhibition, % at 5.96 µM | actives 0.68% (n = 320,000); in the data active = inhibition above about 43%;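 note: 0% = enzyme with DMSO and 100% = wells lacking enzyme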
UBC13 inh: inhibitors of human UBC13 polyubiquitin chain formation; inhibition, % at 20 µM; AID 485273; TR-FRET; actives 0.47% (n = 330,000); in the data active = inhibition above about 45%, passing the limit was not always enough
Target sequence (P61088 whole entry, looked up): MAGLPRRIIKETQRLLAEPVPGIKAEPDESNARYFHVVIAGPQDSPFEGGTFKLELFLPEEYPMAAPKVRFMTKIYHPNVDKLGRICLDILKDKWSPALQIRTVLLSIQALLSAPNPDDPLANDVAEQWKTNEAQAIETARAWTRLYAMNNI
Rin1-Abl confirm: confirmation of inhibitors of human Rin1-Abl interaction; shares compounds with Rin1-Abl PPI inh; TR-FRET Rin1-Abl binding, purified proteins; inhibition, % at 7.35 µM; actives 49% (n = 1,300); AID 602124
GFP quench-1: GFP fluorescence interference artifact. actives 8.5% (n = 1,300). inhibition, % at 6.75 µM. shares compounds with Rin1-Abl PPI inh. AID 602125. inhibitors/quenchers counterscreen;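 note: ABL1-eGFP fusion protein alone without its partner RIN1-SBP; 0% = protein with vehicle and 100% = wells lacking protein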
GFP quench dose: quenches GFP in dose response, Rin1-Abl counter-screen; shares compounds with Rin1-Abl PPI inh; GFP fluorescence interference/quenching counterscreen; IC50, µM; 230 tested, under 10 active; AID 602182; call rule not given here;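 note: ABL1-eGFP fusion protein alone without its RIN1 binding partner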
GFP quench-2: GFP quenching artifact for Rin1-Abl inhibitor hits | 25 tested, under 10 active | IC50, µM | shares compounds with Rin1-Abl PPI inh | AID 602397 | GFP fluorescence quenching counterscreen, biochemical; call rule not given here
An asterisk follows results filed as active; ? = inconclusive; · = no result shown. Cut-off read from the data, not from the text of the source, unless noted: active = inhibition above about 6.5%; inactive = the rest.

SMILES | ALR inh | UBC9 SUMO inh | Rin1-Abl PPI inh | RBBP9 inhibitor | PREPL inh | UBC13 inh | Rin1-Abl confirm | GFP quench-1 | others
O=C(Nc1cc(N2CCOCC2)ncn1)NC1(C(F)(F)F)Oc2ccccc2O1 | -5.4 | -5.1 | 9.8* | -7.6 | 14.7 | 0.1 | 4.2 | 0.2
CC(C)(C)[C@H]1C=C(C(=O)N2CCN(Cc3ccccc3)CC2)O[C@@H](OCCCCO)C1 | -5.8 | 1.6 | 15.7* | -5.5 | 13.7 | 7.6 | 3.7 | -0.1
CC(C)(C)c1ccc(N2C(=O)CSC2c2cccnc2)cc1 (centres undefined) | · | -15.6 | 0.3 | -10.8 | 3.4 | -1.5 | · | ·
COC(=O)C1Cc2ccccc2CN1S(=O)(=O)c1ccc(F)cc1 (centres undefined) | -14.4 | 18.1 | 0.0 | · | 2.9 | 4.3 | · | ·
CC(C)n1cc(CN2CCC(C(=O)Nc3cccc(-c4cccc(Cl)c4)c3)CC2)cn1 | -21.9 | -1.0 | 11.5* | · | -44.4 | 31.6 | 25.5* | -0.9 | GFP quench dose=>67.6
O=C1/C(=C\c2ccc([N+](=O)[O-])cc2)CCc2ccccc21 | -13.4 | 4.3 | 18.2* | -7.7 | 15.8 | 7.5 | -1.4 | -0.8
COc1ccc(/C=N/NC(=O)c2cc(O)c(O)c(O)c2)cc1Cn1cc([N+](=O)[O-])cn1 | · | 28.5 | 29.3* | 7.1 | · | · | 29.4* | 11.0*
c1ccc(OCc2nc3ccccc3s2)cc1 | -0.8 | -3.7 | 3.4 | -10.3 | -18.4 | -21.8 | · | ·
Cn1nc(C(=O)OCC(=O)Nc2ccc(C(N)=O)cc2)c2ccccc2c1=O | -12.0 | · | -1.0 | · | 6.4 | 11.8 | · | ·
CCc1nc2ccccc2n1CC(=O)NC1CCS(=O)(=O)C1 (centres undefined) | -14.2 | · | 1.1 | · | 1.2 | 4.7 | · | ·
COCCNC(=O)C(OC(=O)c1ccco1)c1ccc(OC)cc1 (centres undefined) | · | · | 0.8 | · | · | · | · | ·
O=C(c1ccc(Br)o1)N1CCc2ccccc21 | -2.9 | 4.6 | · | -1.9 | -6.2 | 8.3 | · | ·
CCCCOc1ccc(C(=O)N2CCN(CC(=O)Nc3ccc(C)cc3)CC2)cc1OC | -0.9 | 11.3 | 8.6* | · | 3.6 | -4.2 | 10.9* | -1.0
CC(C)(C)n1c(O)c2n(c1=O)Cc1ccccc1N=C2c1ccccc1 | · | · | -2.3 | · | · | · | · | ·
C=CCC(C(=O)NC(C)c1ccccc1)C(=O)NC(C)c1ccccc1 (centres undefined) | -16.7 | -3.5 | -1.2 | · | -4.2 | -8.7 | · | ·
N#Cc1ccccc1Sc1ccccc1C(=O)NCC(c1ccco1)N1CCCC1 (centres undefined) | 0.2 | · | 48.9* | · | 6.1 | 6.7 | 61.7* | 1.1 | GFP quench dose=>67.5;GFP quench-2=>67.5
Cc1ccc(C2N(c3cccc(Cl)c3)C(=O)N3CCCN23)cc1 (centres undefined) | -18.9 | 3.1 | 29.4* | 4.1 | -4.2 | -4.5 | 29.6* | -0.6 | GFP quench dose=>67.5
Cc1ccccc1NC(=O)Nc1ccc(C(F)(F)F)cc1 | -22.0 | -3.8 | 9.0* | -12.1 | -3.4 | -6.6 | -1.3 | 0.2
CCCCn1c(NS(=O)(=O)c2ccc(C)cc2)c(S(=O)(=O)c2ccccc2)c2nc3ccccc3nc21 | -4.6 | 100.5* | 9.6* | -0.2 | 12.0 | · | -3.2 | -1.2
Cc1cccc(OCc2nnc3n2CCCCC3)c1 | -1.4 | -8.2 | 8.0* | -6.3 | -3.2 | 1.7 | -2.4 | -1.9
CC(C)(C)NC(=O)CN(C(=O)C(=O)Nc1ccc2c(c1)OCCO2)C(C)(C)C | -7.8 | 8.1 | -2.8 | -6.4 | -2.2 | -1.2 | · | ·
COc1ccc(NC(=O)C2CCCN(c3c4c(nc5ncnn35)CCC4)C2)cc1OC (centres undefined) | -9.0 | 19.0 | -2.4 | -0.3 | 9.8 | -18.9 | · | ·
CCOC(=O)c1ccc(NC(=O)CSc2nc3cccnc3n2C)cc1 | 3.7 | 21.7 | 9.9* | -2.5 | 7.2 | 5.1 | 5.9 | -0.8
COCCN(C(=O)CSc1nnc(-c2ccco2)n1C)c1c(N)n(CC(C)C)c(=O)[nH]c1=O | -1.4 | · | 0.3 | · | 12.0 | -5.3 | · | ·
O=C(Cc1csc(N2CCOCC2)n1)N/N=C/c1ccc(Cl)cc1Cl | -2.5 | 1.4 | -2.0 | -2.6 | 36.2 | 4.4 | · | ·
SMILES | ALR inh | UBC9 SUMO inh | Rin1-Abl PPI inh | RBBP9 inhibitor | PREPL inh | UBC13 inh | Rin1-Abl confirm | GFP quench-1 | others
O=C(NN=c1c(=O)c2ccccc2c1=O)c1ccccc1 | 28.9 | 25.2 | 23.4* | -12.3 | -6.1 | -56.2 | 29.4* | -0.1 | GFP quench dose=>67.6
COc1ccc(CN2CCC(n3nccc3NC(=O)CCc3ccccc3)CC2)c(C)c1C | · | -5.3 | 0.8 | · | · | -3.2 | · | ·
Cc1[nH][nH]c(=O)c1C(c1ccc(-c2ccc(Cl)c(Cl)c2)o1)c1c(C)[nH][nH]c1=O | 21.0 | 51.8 | 12.8* | -0.6 | 13.4 | -23.5 | 3.8 | 6.5
CCN1C(=S)SC(=O)C1=C1C=C(C)OC(C)=C1 | -4.9 | 12.6 | 2.0 | -8.1 | 8.9 | -48.3 | · | ·
O=C(NCCO)c1ccc2nc(-c3ccco3)c(-c3ccco3)nc2c1 | -24.4 | ? | 10.0* | -0.8 | 16.9 | -7.3 | 3.9 | 13.5*
COc1ccc(OCC(=O)Nc2ccc(N3CCOCC3)cc2)cc1 | -15.5 | 1.1 | -2.6 | 1.2 | 23.9 | 8.1 | · | ·
Cc1cccc(-c2nsc(SCC(=O)NCC3CCCO3)n2)c1 (centres undefined) | -10.7 | -15.7 | -6.1 | 0.3 | -4.4 | 20.6 | · | ·
CN1OC[C@@H]2CN(Cc3ccc(Cl)cc3)[C@H](c3ccc(-n4ccnc4)cc3)C[C@@H]21 | · | · | 2.9 | · | · | · | · | ·
COc1cc2c(C(=O)N3CCN(c4cccc(Cl)c4)CC3)cn(C)c(=O)c2cc1OC | · | 9.0 | 17.0* | -1.9 | 9.9 | -4.3 | 31.5* | -3.3 | GFP quench dose=>67.6
CN(C)/N=C/c1cc([N+](=O)[O-])ccc1O | 13.2 | 6.8 | -4.9 | 1.6 | -0.1 | -14.7 | · | ·
COc1ccc(F)cc1-c1cc(NC(C)=O)c2ncc(-c3cccc(C(F)(F)F)c3)n2c1 | · | · | -7.7 | · | · | · | · | ·
CC(C)S(=O)(=O)c1csc(C(=O)Nc2ccc(F)cc2)c1N | -5.1 | -9.1 | 0.8 | -4.2 | 2.9 | 0.3 | · | ·
CC(C)C(=O)N1C2CCC1CC(O)(c1ccc(F)cc1)C2 (centres undefined) | -8.2 | 9.0 | 7.0* | 0.4 | -0.3 | -5.7 | 0.9 | 0.9
Cc1ccn2c(CNCC3COCCO3)c(C(=O)N3CCCCCC3)nc2c1 (centres undefined) | -7.3 | -3.8 | -0.4 | · | 11.6 | 1.6 | · | ·
CN(C)c1ccc(/C=N/n2c(COc3ccccc3)n[nH]c2=S)cc1 | · | -6.0 | -1.9 | 3.5 | 0.3 | -13.0 | · | ·
CN1CCN(C(c2ccccn2)c2cc(Cl)c3cccnc3c2O)CC1 (centres undefined) | 18.7 | -98.6 | 25.7* | -0.3 | 17.4 | -0.9 | 21.8* | 4.0 | GFP quench dose=>67.5
CCn1c(C)nc2cc(C(=O)N/N=C/c3ccc(O)c(O)c3O)ccc21 | · | 68.2* | 45.2* | 9.0 | · | · | 53.0* | 23.1*

High-throughput results deposited in PubChem BioAssay by several laboratories.
